Rows were chosen to be rich in hits. Some 2% of all compounds tested hit in one or more screens of this group.
LMPTP block – LMPTP (human) inhibition; recombinant LMPTP-A, OMFP fluorogenic substrate, fluorescence intensity; inhibition, % at 20 µM; P24666; 360,000 tested, 0.22% active;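 active = compounds that cut the enzyme signal by at least half of the control window in the single-dose screen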;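 also: plate controls were DMSO wells with enzyme plus substrate for no effect and substrate without enzyme for full effect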
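Assay system: LMPTP-A enzyme. Input: 0.625 nM LMPTP-A final. Probe or stimulus: 400 µM OMFP. Compound dosing: single 20 µM dose. Schedule: 50 min dark incubation at room temperature. Detection: fluorescence intensity of OMFP turnover product. Read-out: percent inhibition versus substrate-only and uninhibited controls. Benchmarks: no-enzyme low control, uninhibited high control.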
Scp-1 inhibitor – inhibitors of human Scp-1 phosphatase; 340,000 tested, 0.88% active; Q9GZU7; inhibition, % at 20 µM; AID 493091; Recombinant Scp1, phosphopeptide, malachite green phosphate absorbance;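 active = inhibition above about 50% at 20 µM, limit read from the data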;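 also: plate controls were DMSO wells with enzyme for no effect and wells lacking enzyme for full effect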
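Assay system: SCP-1 catalytic fragment, aa 76-261 | Buffer or medium: Tris acetate buffer pH 5.5 with MgCl2 and Tween-20 | Compound: One concentration, 20 µM, with 1.0% DMSO | Also added: Phospho 17-mer peptide substrate | Signal: Absorbance at 630 nm | Incubation: 45 min enzyme reaction at room temperature | Measure: % inhibition of SCP-1 phosphate liberation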
SUMO1-SIM PPI – SUMO1-SIM interaction modulation | SUMO1 binding to a labelled peptide, TR-FRET, 1 h | AID 602429 | P63165 | 360,000 tested, 0.33% active | inhibition, % at 20 µM; in the data active = inhibition above about 37%
Target sequence (P63165 whole entry, looked up): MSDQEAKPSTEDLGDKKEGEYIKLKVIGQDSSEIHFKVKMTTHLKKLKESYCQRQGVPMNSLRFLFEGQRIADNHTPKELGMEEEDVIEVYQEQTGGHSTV
STEP block – inhibitors of human striatal-enriched phosphatase STEP | P54829 | AID 588621 | 360,000 tested, 0.25% active | recombinant STEP, OMFP fluorogenic substrate, fluorescence | inhibition, % at 20 µM;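 active = inhibition at 20 µM, scaled per plate between control wells, above about 37%, limit read from the data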;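 also: 0% = DMSO with enzyme and substrate and 100% = substrate only without enzyme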
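medium = Bis-Tris buffer pH 6.0, 2.5 mM DTT, 0.005% Tween 20 | test system = STEP (striatal-enriched tyrosine phosphatase) enzyme, cell-free | measure = normalized % inhibition | compound dosing = 20 µM, 1% DMSO | also added = 25 µM OMFP | schedule = reaction 20 min, ambient temperature | measured by = fluorescence read at 480 nm ex / 540 nm em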
DNMT1 block – blocks human DNA methyltransferase DNMT1. P26358. DNMT1 molecular beacon, Hinp1I cleavage, fluorescence. inhibition (reported as % activation of signal), % at 10 µM. 360,000 tested, 0.83% active; in the data active = inhibition above about 50%
CSN deneddyl inh – inhibitors of human CSN-mediated cullin deneddylation; Purified CSN, SCF-Nedd8-OG deneddylation, fluorescence polarization; Q92905; inhibition, % at 12.5 µM; 360,000 tested, 0.38% active;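 active = pattern-corrected inhibition above about 35%, with an unprinted fluorescence ratio check between 0.5 and 1.5, limit read from the data, passing the limit was not always enough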;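 also: 0% = enzyme with substrate and 100% = substrate without enzyme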
Target sequence (Q92905 whole entry, looked up, one chain of several): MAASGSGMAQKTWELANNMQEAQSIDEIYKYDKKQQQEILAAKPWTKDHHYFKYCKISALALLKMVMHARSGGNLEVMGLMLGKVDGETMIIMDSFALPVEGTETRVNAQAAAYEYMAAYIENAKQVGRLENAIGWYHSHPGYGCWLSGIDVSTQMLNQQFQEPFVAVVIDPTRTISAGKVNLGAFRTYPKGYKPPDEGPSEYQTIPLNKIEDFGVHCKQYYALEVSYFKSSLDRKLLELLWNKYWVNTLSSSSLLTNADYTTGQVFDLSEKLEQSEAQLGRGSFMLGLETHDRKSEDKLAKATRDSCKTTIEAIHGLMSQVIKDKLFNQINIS
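Test system: Human Csn5 produced in HEK293T cells | Compound: 12.5 µM single point | Times: 90 min, room temperature | Signal: Fluorescence polarization readout | Read-out basis: % inhibition of substrate cleavage by Csn5 | Controls: no-enzyme wells high, enzyme-with-substrate wells low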
Scp-1 conf – confirmation of human Scp-1 phosphatase inhibitors; shares compounds with Scp-1 inhibitor; recombinant SCP-1 catalytic domain, phosphate release, malachite green absorbance; inhibition, % at 20 µM; 2,500 tested, 61% active;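 also: plate controls were DMSO with enzyme for no effect and buffer wells lacking enzyme for full effect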
Scp-1 MG ctr – colorimetric interference in Scp-1 counter-screen. apparent inhibition (interference), % at 20 µM. AID 540313. shares compounds with Scp-1 inhibitor. Colorimetric interference counterscreen, malachite green absorbance 630 nm. 2,500 tested, under 10 active;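 also: compounds added after enzyme reaction finished so only phosphate colour detection is probed; plate controls were DMSO wells with completed Scp-1 reaction for no effect and substrate wells lacking enzyme for full effect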
Scp1 DSF – validation of human Scp-1 inhibitors by thermal shift binding. thermal shift relative to vanadate control, % at 40 µM. Recombinant SCP1, Sypro Orange thermal shift Tm. AID 540329. 1,500 tested, 25% active. shares compounds with Scp-1 inhibitor;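 active = substances whose mean melting-temperature shift, as a percentage of the reference inhibitor's shift, reaches about 5.3%, limit read from the data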;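 also: 0% = Tm of DMSO wells and 100% = Tm with sodium orthovanadate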
DNMT1 inh conf – DNMT1 inhibition confirmation, single concentration; shares compounds with DNMT1 block; DNMT1 molecular beacon HinP1I cleavage, fluorescence; inhibition, % at 10 µM; 2,300 tested, 8% active;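 active = average inhibition of at least 30% in the single-concentration confirmation test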
Beacon interf – shows spectral interference in the DNMT1 beacon assay. shares compounds with DNMT1 block. DNMT1 molecular beacon spectral interference counterscreen, fluorescence 485/520. activation (fluorescence interference), % at 10 µM. 2,300 tested, 1% active. AID 602387;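 active = activation of at least 30% at 10 µM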;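 also: DNMT1 catalytic domain with a HinP1I cleavage step and a FAM/dabcyl DNA beacon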
STEP inh conf – STEP (human) phosphatase inhibition, single concentration confirmation; recombinant STEP, OMFP fluorogenic substrate, fluorescence; shares compounds with STEP block; inhibition, % at 20 µM; 520 tested, 32% active; call rule not given here;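 also: 0% = enzyme with substrate plus DMSO and 100% = substrate without enzyme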
Starred values were filed as active, the others as inactive.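 The calls were made as follows, unless noted: active = inhibition of at least 30% at 20 µM; inactive = the rest.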

`Cc1cc(/C=N/NC(=O)c2cccc(N(C)C)c2)c(C)n1-c1cc(C(=O)O)cc(C(=O)O)c1` gave LMPTP block -0.6, Scp-1 inhibitor 66.1*, SUMO1-SIM PPI 22.0, STEP block 16.7, DNMT1 block 80.8*, CSN deneddyl inh 14.4, Scp-1 conf 53.2*, Scp-1 MG ctr -14.5, Scp1 DSF 7.5*, DNMT1 inh conf 9.4 and Beacon interf 2.8.
`O=C(CSc1nnc(-c2c[nH]c3ccccc23)n1C1CC1)NC1CCS(=O)(=O)C1` (stereo not drawn) gave LMPTP block 1.5, SUMO1-SIM PPI 0.6, STEP block -1.3, DNMT1 block 1.6 and CSN deneddyl inh 1.9.
`N#CC(C#N)=Cc1cccn1-c1ccc(C(=O)O)cc1` gave LMPTP block 6.6, Scp-1 inhibitor 69.8*, SUMO1-SIM PPI -6.0, STEP block 23.6, DNMT1 block 101.0*, CSN deneddyl inh 28.0, Scp-1 conf 61.0*, Scp-1 MG ctr -12.8, Scp1 DSF 0.9, DNMT1 inh conf 21.1 and Beacon interf -1.2.
Screening Cc1cc2oc(C(=O)NCCc3ccc(S(N)(=O)=O)cc3)c(C)c2cc1C returned LMPTP block 49.8*, Scp-1 inhibitor 85.4*, SUMO1-SIM PPI 2.8, STEP block 7.6, DNMT1 block 79.3*, CSN deneddyl inh 20.0, Scp-1 conf 70.8*, Scp-1 MG ctr -16.1, Scp1 DSF -11.0, DNMT1 inh conf 2.7 and Beacon interf 2.3.
O=C(COC(=O)/C=C/c1ccc(OC(F)F)cc1)Nc1ccc2[nH]c(=O)[nH]c2c1 was read as LMPTP block -1.0, Scp-1 inhibitor -6.8, SUMO1-SIM PPI -4.8, STEP block 0.2, DNMT1 block 1.1 and CSN deneddyl inh -0.7.
O=C(NCc1cccc(CNC(=O)C(=O)NCc2ccco2)c1)C(=O)NCc1ccco1 was read as LMPTP block 55.9*, Scp-1 inhibitor 91.5*, SUMO1-SIM PPI 2.9, STEP block 9.8, DNMT1 block 91.1*, CSN deneddyl inh 12.1, Scp-1 conf 64.8*, Scp-1 MG ctr -8.4, Scp1 DSF -12.3, DNMT1 inh conf 19.0 and Beacon interf 3.9.
Screening CCCCCn1c(N)c(-c2nc3ccccc3o2)c2c([N+](=O)[O-])nn(C)c(=O)c21 returned LMPTP block 83.4*, Scp-1 inhibitor 98.7*, SUMO1-SIM PPI 3.9, STEP block 96.8*, DNMT1 block 91.9*, CSN deneddyl inh -4.2, Scp-1 conf 72.7*, Scp-1 MG ctr 0.9, Scp1 DSF 5.4*, DNMT1 inh conf 0.1, Beacon interf 0.1 and STEP inh conf 40.4*.
For FC(F)(F)c1ccc(Nc2nnnc3ccccc23)cc1 the results were LMPTP block 51.1*, Scp-1 inhibitor 72.5*, SUMO1-SIM PPI -8.2, STEP block 96.6*, DNMT1 block -1.5, CSN deneddyl inh 6.2, Scp-1 conf 61.7*, Scp-1 MG ctr -13.4, Scp1 DSF -23.6 and STEP inh conf -7.8.
`Nc1cc(=O)[nH]c(SCC(=O)Nc2cc(Cl)cc(Cl)c2)n1` gave LMPTP block -1.2, Scp-1 inhibitor -10.8, SUMO1-SIM PPI 1.9, STEP block -1.2, DNMT1 block -7.4, CSN deneddyl inh -4.0, Scp-1 conf -5.9 and Scp-1 MG ctr -3.2.
